Test results as given in ChEMBL document CHEMBL1629587, “Discovery of a small-molecule inhibitor of {beta}-1,6-glucan synthesis” (2009).
Activity calls are given as the source filed them.

Assays:
Saccharomyces cerevisiae [1] = assay: Antifungal activity against Saccharomyces cerevisiae YPH500 after 24 hrs by microdilution method; format: functional; details: YPH500, 24 h
Summary of the method: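 CLSI broth microdilution, incubated at 30°C, starting inoculum 1 × 10^3 to 3 × 10^3 cells/ml; drugs from DMSO, final DMSO below 1%. MIC-0 is the lowest concentration giving an optically clear well. MIC-2 is read with alamar blue as a 50% drop in A570 versus the drug-free control; both endpoints were recorded.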

Candida albicans [2] = assay: Antifungal activity against Candida albicans ATCC 24433 after 24 hrs by microdilution method; format: functional; details: ATCC 24433, 24 h
Summary of the method: (§1)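 CLSI broth microdilution run at 30°C instead of standard temperature; starting inoculum 1 × 10^3 to 3 × 10^3 cells/ml; DMSO under 1% final. Endpoints: MIC-0 = lowest concentration giving an optically clear well; MIC-2 = 50% drop versus drug-free control in absorbance at 570 nm with alamar blue redox indicator, used because treated cells clump.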

Candida albicans [3] = assay: Antifungal activity against Candida albicans ATCC MYA-573 after 24 hrs by microdilution method; format: functional; details: ATCC MYA-573, 24 h; summary of the method: as §1
Nakaseomyces glabratus [4] = assay: Antifungal activity against Candida glabrata IFO0622 after 24 hrs by microdilution method; format: functional; details: IFO0622, 24 h; summary of the method: as §1
Nakaseomyces glabratus [5] = assay: Antifungal activity against Candida glabrata ATCC 200918 after 24 hrs by microdilution method; format: functional; details: ATCC 200918, 24 h; summary of the method: as §1
Candida tropicalis [6] = assay: Antifungal activity against Candida tropicalis ATCC 200956 after 24 hrs by microdilution method; format: functional; details: ATCC 200956, 24 h; summary of the method: as §1
Candida tropicalis [7] = assay: Antifungal activity against Candida tropicalis TIMM0313 after 24 hrs by microdilution method; format: functional; details: TIMM0313, 24 h; summary of the method: as §1
Candida parapsilosis = assay: Antifungal activity against Candida parapsilosis IFO1396 after 24 hrs by microdilution method; format: functional; details: Lodderomyces parapsilosis, IFO1396, 24 h; summary of the method: as §1
Trichosporon asahii [8] = assay: Antifungal activity against Trichosporon asahii ATCC 90039 after 24 hrs by microdilution method; format: functional; details: ATCC 90039, 24 h; summary of the method: as §1
Aspergillus fumigatus = assay: Antifungal activity against Aspergillus fumigatus ATCC 36607 after 24 hrs by microdilution method; format: functional; details: ATCC 36607, 24 h; summary of the method: as §1
Aspergillus flavus = assay: Antifungal activity against Aspergillus flavus ATCC 64025 after 24 hrs by microdilution method; format: functional; details: ATCC 64025, 24 h; summary of the method: as §1
Candida albicans [9] = assay: Fungicidal activity against Candida albicans ATCC 24433 after 24 hrs by microdilution method; format: functional; details: ATCC 24433, 24 h
Summary of the method: (§2)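 Fungicidal concentration: after the MIC plate read, 4 μl from each well transferred into 200 μl MOPS-buffered RPMI, incubated 24 h at 30°C; MFC = lowest drug concentration with no visible growth.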

Candida tropicalis [10] = assay: Fungicidal activity against Candida tropicalis TIMM0313 after 24 hrs by microdilution method; format: functional; details: TIMM0313, 24 h; summary of the method: as §2
Nakaseomyces glabratus [11] = assay: Induction of multibudding phenotype in Candida glabrata IFO0622 after 18 hrs by microscopy; format: functional, organism-based
Summary of the method: (§3)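 Exponential-phase cells suspended in RPMI 1640 with or without drug (2 μg/ml shown), shaken gently 18 h at 30°C, fixed in 3% glutaraldehyde in 0.1 M phosphate buffer, inspected by inverted light microscopy.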

Candida albicans [12] = assay: Induction of multibudding phenotype in Candida albicans ATCC 24433 after 18 hrs by microscopy; format: functional, organism-based; summary of the method: as §3
Candida albicans [13] = assay: Inhibition of hyphal elongation of Candida albicans ATCC 24433 at 1 ug/ml after 6 hrs by microscopy; format: functional, organism-based
Summary of the method: (§4)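 Hyphae induced in HFM-7 medium (Lee's medium also used) on type I collagen-coated wells, drug 0, 1, 4 or 16 μg/ml; static culture at 37°C, viewed by light microscopy after 6 h or 24 h.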

Candida albicans [14] = assay: Inhibition of hyphal elongation of Candida albicans ATCC 24433 at 1 ug/ml after 24 hrs by microscopy; format: functional, organism-based; summary of the method: as §4
Candida albicans [15] = assay: Inhibition of hyphal elongation of Candida albicans ATCC 24433 at 16 ug/ml after 24 hrs by microscopy; format: functional, organism-based; summary of the method: as §4
Cryptococcus neoformans = assay: Antifungal activity against Cryptococcus neoformans ATCC 90112 at 32 ug/ml after 24 hrs by microdilution method; format: functional, organism-based; summary of the method: as §1
Trichosporon asahii [16] = assay: Antifungal activity against Trichosporon asahii ATCC 90039 at 32 ug/ml after 24 hrs by microdilution method; format: functional, organism-based; summary of the method: as §1
Aspergillus sp. = assay: Antifungal activity against Aspergillus sp. at 32 ug/ml after 24 hrs by microdilution method; format: functional, organism-based; summary of the method: as §1
Staphylococcus aureus = assay: Antibacterial activity against Staphylococcus aureus 209P; format: functional
Saccharomyces cerevisiae [17] = assay: Inhibition of mannan synthesis in Saccharomyces cerevisiae AY-10 assessed as reduction in [14C]glucose incorporation at 0.078 to 1.25 ug/ml after 1 hr; format: functional, organism-based
Summary of the method: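 Exponential cells in RPMI 1640 at A595 about 0.6, pulse-labelled with [14C]glucose 2 μCi/ml plus drug at 30°C, sampled at 1 and 3 h. Cell wall fractionated: mannan from 3% NaOH extracts at 80°C by Fehling's reaction; residue digested with Zymolyase 100T (1 mg/ml), insoluble part = chitin; β-1,3-glucan = total glucan minus dialysed β-1,6-glucan. Scintillation counting; % change versus untreated.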

Saccharomyces cerevisiae [18] = assay: […] activity against Saccharomyces cerevisiae AY-10 after 24 hrs by microdilution method; format: functional; details: AY-10, 24 h
Saccharomyces cerevisiae [19] = assay: Fungicidal activity against Saccharomyces cerevisiae AY-10-R4 mutant after 24 hrs by microdilution method; format: functional; details: AY-10-R4, 24 h
Saccharomyces cerevisiae [20] = assay: Fungicidal activity against Saccharomyces cerevisiae AY-10-R16 mutant after 24 hrs by microdilution method; format: functional; details: AY-10-R16, 24 h
Saccharomyces cerevisiae [21] = assay: Fungicidal activity against Saccharomyces cerevisiae CT-1a mutant after 24 hrs by microdilution method; format: functional
Saccharomyces cerevisiae [22] = assay: Fungicidal activity against Saccharomyces cerevisiae CT-2a mutant after 24 hrs by microdilution method; format: functional
Saccharomyces cerevisiae [23] = assay: […] activity against Saccharomyces cerevisiae AY-10 transformed with pRS416-13 carrying ADP1 gene after 24 hrs by microdilution method; format: functional; details: AY-10, 24 h
Saccharomyces cerevisiae [24] = assay: […] activity against Saccharomyces cerevisiae AY-10 transformed with pRS416-31 carrying KRE6 gene after 24 hrs by microdilution method; format: functional; details: AY-10, 24 h
Escherichia coli = assay: Antibacterial activity against Escherichia coli NIHJ; format: functional
PC-6 = assay: Cytotoxicity against human PC6 cells; format: functional
Summary of the method: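 Human PC-6 lung cancer cells; growth inhibition read as GI50; DMSO kept below 0.5% final for human cells.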

Nakaseomyces glabratus [25] = assay: Fungistatic activity aganist Candida glabrata IFO0622assessed as growth inhibition at 1 to 16 ug/ml by time-kill study; format: functional, organism-based; details: IFO0622
Summary of the method: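 Exponentially growing cells suspended at 1 × 10^4 cells/ml in RPMI 1640 with or without drug, shaken gently at 30°C; samples taken at 2, 4, 8, 24 and 48 h, diluted and spread on SDA, colonies counted after overnight incubation at 30°C to give viable cell numbers.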

CCc1c(C)c(C#N)c2nc3ccccc3n2c1NCCN(CC)CC
active: Activity (Nakaseomyces glabratus [11]) | Activity (Candida albicans [12]) | inhibition (Candida albicans [13]) | inhibition (Candida albicans [14]) | inhibition (Candida albicans [15]) | Activity (Nakaseomyces glabratus [25]) Dose-dependent effect
> 64 µg/mL: MIC (Saccharomyces cerevisiae [22])
8 µg/mL: MIC50 (Candida albicans [2]) | MIC (Candida tropicalis [7]) | MIC (Saccharomyces cerevisiae [19]) | MIC (Saccharomyces cerevisiae [21])
> 16 µg/mL: GI50 (PC-6)
32 µg/mL: MIC (Candida albicans [2]) | MIC (Candida albicans [3]) | MIC (Saccharomyces cerevisiae [24])
> 32 µg/mL: MIC (Candida parapsilosis) | MIC (Trichosporon asahii [8]) | MIC50 (Trichosporon asahii [8]) | MIC (Aspergillus fumigatus) | MIC50 (Aspergillus fumigatus) | MIC (Aspergillus flavus) | MIC50 (Aspergillus flavus) | MFC (Candida albicans [9]) | MFC (Candida tropicalis [10]) | MIC (Staphylococcus aureus) | MIC (Escherichia coli)
inactive: Activity (Cryptococcus neoformans) | Activity (Trichosporon asahii [16]) | Activity (Aspergillus sp.) | inhibition (Saccharomyces cerevisiae [17])
4 µg/mL: MIC (Nakaseomyces glabratus [5]) | MIC50 (Nakaseomyces glabratus [5]) | MIC50 (Candida parapsilosis) | MIC (Saccharomyces cerevisiae [20]) | MIC (Saccharomyces cerevisiae [23])
16 µg/mL: MIC50 (Candida albicans [3])
1 µg/mL: MIC50 (Saccharomyces cerevisiae [1]) | MIC50 (Nakaseomyces glabratus [4]) | MIC (Candida tropicalis [6]) | MIC50 (Candida tropicalis [6]) | MIC50 (Candida tropicalis [7])
2 µg/mL: MIC (Saccharomyces cerevisiae [1]) | MIC (Nakaseomyces glabratus [4]) | MIC (Saccharomyces cerevisiae [18])
